Reference: ChEMBL document CHEMBL2396523, “The synthesis of isopropylidene mRNA cap analogs modified with phosphorothioate moiety and their evaluation as promoters of mRNA translation” (Bioorg Med Chem Lett, 2013)

What was measured:
[1] = target: Eukaryotic translation initiation factor 4E (Mus musculus) (UniProt P63073); assay: Binding affinity to mouse eIF4E by fluorescence quenching assay
Method in brief: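 Murine eIF4E titrated with cap analog solution; intrinsic Trp fluorescence quenching recorded at 337 nm with excitation at 280 nm. Equilibrium association constant (KAS) of the cap analog–eIF4E complex derived from the titration curves.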

[2] = species: Homo sapiens; assay: Translational activity in human immature DC assessed as luciferase mRNA activity after 72 hrs by bioluminescence assay relative to m2 7,3'-OGpppG; assay type: functional
Method in brief: (§1)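 Luciferase-coding mRNAs made by T7 RNA polymerase in vitro transcription with the respective cap, electroporated into human immature dendritic cells. Luciferase activity measured over 72 h after electroporation, duplicate measurements. Mathematical modeling of the time course gave translational efficiency, time of maximal protein expression and total protein expression.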

[3] = Translational activity in human immature DC assessed as total protein expression after 72 hrs by bioluminescence assay relative to m2 7,3'-OGpppG; assay type: functional; method in brief: as §1
[4] = Translational activity in human immature DC assessed as time point of maximal protein expression by bioluminescence assay; assay type: functional; method in brief: as §1
[5] = species: Oryctolagus cuniculus; assay: Translational activity in Flexi rabbit reticulocyte lysate assessed as luciferase mRNA activity after 60 mins relative to m7GpppG; assay type: functional
Method in brief: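 Luciferase mRNAs capped by in vitro transcription, added at several concentrations to rabbit reticulocyte lysate optimized for cap-dependent translation. Luminometry of luciferase activity 60 min after mRNA addition. Translation efficiency taken from slope of luciferase activity versus mRNA concentration, averaged over replicate experiments.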

[6] = Drug degradation in aqueous buffer at pH 2 after 4.5 hrs by RP HPLC analysis; assay type: physicochemical; details: pH 2, 4.5 h
Method in brief: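 Isopropylidene removal done in aqueous buffer at pH 2, 37 °C, for 4.5 h. Reaction progress followed by RP HPLC.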

Sequence of Eukaryotic translation initiation factor 4E (Mus musculus) (P63073 whole entry): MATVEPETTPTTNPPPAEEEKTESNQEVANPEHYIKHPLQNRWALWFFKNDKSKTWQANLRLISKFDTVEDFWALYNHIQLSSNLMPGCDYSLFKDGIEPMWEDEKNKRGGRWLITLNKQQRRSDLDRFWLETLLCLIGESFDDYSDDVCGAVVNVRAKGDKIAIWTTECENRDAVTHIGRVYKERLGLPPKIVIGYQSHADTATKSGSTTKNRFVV

| Structure (SMILES) | Ka [1] [µM⁻¹] | Ratio [2] | Ratio [5] | Stability [6] | Ratio [3] | TIME [4] [h] |
| --- | --- | --- | --- | --- | --- | --- |
| C[n+]1cn([C@@H]2O[C@H](COP(=O)([O-])OP(=O)(S)OP(=O)(O)OC[C@H]3O[C@@H](n4cnc5c(=O)[nH]c(N)nc54)[C@H](O)[C@@H]3O)[C@@H]3OC(C)(C)O[C@H]32)c2nc(N)nc(O)c21 (mixture of isomers; 2a) | 5.6 | 1.23 | 1.33 |  | 1.62 | 11.1 |
| C[n+]1cn([C@@H]2O[C@H](COP(=O)([O-])OP(=O)(S)OP(=O)(O)OC[C@H]3O[C@@H](n4cnc5c(=O)[nH]c(N)nc54)[C@H](O)[C@@H]3O)[C@@H]3OC(C)(C)O[C@H]32)c2nc(N)nc(O)c21 (mixture of isomers; 2b) [listing 1 of 2 here] | 9.2 | 1.08 | 1.16 |  | 0.97 | 8.9 |

Second part, led by results:

| Ka [1] [µM⁻¹] | Ratio [2] | Ratio [5] | Stability [6] | Structure (SMILES) | Ratio [3] | TIME [4] [h] |
| --- | --- | --- | --- | --- | --- | --- |
| 2.9 |  | 0.8 |  | C[n+]1cn([C@@H]2O[C@H](COP(=O)(O)OP(=O)([O-])OP(=O)(O)OC[C@H]3O[C@@H](n4cnc5c(=O)[nH]c(N)nc54)[C@H](O)[C@@H]3O)[C@@H]3OC(C)(C)O[C@H]32)c2nc(N)nc(O)c21 |  |  |
| 10.2 |  | 1.32 |  | CO[C@H]1[C@@H](O)[C@H](n2c[n+](C)c3c(O)nc(N)nc32)O[C@@H]1COP(=O)(O)OP(=O)([O-])OP(=O)(O)OC[C@H]1O[C@@H](n2cnc3c(=O)[nH]c(N)nc32)[C@H](O)[C@@H]1O |  | 9.25 |
|  |  |  | Stable | C[n+]1cn([C@@H]2O[C@H](COP(=O)([O-])OP(=O)(S)OP(=O)(O)OC[C@H]3O[C@@H](n4cnc5c(=O)[nH]c(N)nc54)[C@H](O)[C@@H]3O)[C@@H]3OC(C)(C)O[C@H]32)c2nc(N)nc(O)c21 (mixture of isomers; 2b) [listing 2 of 2 here] |  |  |
